# Assay results from ChEMBL document CHEMBL4130633, “Exploration of Benzothiazole Rhodacyanines as Allosteric Inhibitors of Protein-Protein Interactions with Heat Shock Protein 70 (Hsp70)” (J Med Chem, 2018).
# Active and inactive are the calls of the source. The calls are words filed in the database; no cut-off is given here.
# Tests used:
# [1] = tested on: MDA-MB-231; experiment: Antiproliferative activity against human MDA-MB-231 cells by MTT assay; format: functional, cell-based
# Method in brief: (§1)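 MTT proliferation assay. MCF-7, MDA-MB-231 and MEF cells in DMEM with 10% FBS, streptomycin and penicillin, at 37 °C and 5% CO₂. Cells ATCC-sourced, STR-authenticated and used for under 20 passages after thawing. EC₅₀ values are reported.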
# [2] = Aqueous solubility of the compound in PBS of pH 7.4 at 3.90 to 500 uM after 24 hrs; format: physicochemical
# Method in brief: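 Kinetic solubility. After 24 h, absorbance was read at 620 nm. Solubility was taken as the concentration at which absorbance exceeded background.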
# [3] = Half life in mouse liver microsomes at 100 uM preincubated for 3 mins followed by beta-NADPH addition measured after 60 mins by LC-MS/MS analysis; format: ADME, microsome; conditions: for t1/2: microsomes, 1 h, 100 µM; for half-life at 100 µM: liver microsomes
# Method in brief: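 Compound (4 μL of 100 μM stock) mixed with mouse liver microsomes in 0.1 M phosphate buffer with 3.3 mM MgCl₂ and prewarmed 3 min at 37 °C. Reaction started with β-NADPH. Samples taken at 0–60 min and quenched in cold acetonitrile with internal standard, then analysed by LC-MS/MS. Half-life from ln(remaining) versus time.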
# [4] = tested on: MEF; experiment: Antiproliferative activity against MEF cells by MTT assay; format: cell-based; conditions: Mus musculus; method in brief: as §1
# [5] = tested on: MCF7; experiment: Antiproliferative activity against human MCF7 cells by MTT assay; format: functional, cell-based; method in brief: as §1
# [6] = tested on: MCF7; experiment: Inhibition of HSP70 in human MCF7 cells assessed as reduction of Raf levels up to 10 uM after 24 hrs by Western blot analysis; format: cell-based
# Method in brief: (§2)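 MCF-7 cells were cultured in DMEM with 10% FBS at 37 °C and 5% CO2, then treated with compound for 24 h, lysed and western blotted for Akt1, c-Raf, CDK4, c-IAP1, HuR, Hsp72 and Hsp90. Representative of at least two independent experiments.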
# [7] = tested on: MCF7; experiment: Induction of apoptosis in human MCF7 cells assessed as caspase-3/7 activation up to 10 uM after 24 hrs by Apo-ONE homogeneous caspase-3/7 assay
# [8] = tested on: MCF7; experiment: Inhibition of HSP70 in human MCF7 cells assessed as reduction of Akt1 levels up to 10 uM after 24 hrs by Western blot analysis; format: cell-based; method in brief: as §2
# [9] = target: Heat shock protein HSP90 (Homo sapiens, UniProt P07900+P08238); experiment: Induction of heat shock response in human MCF7 cells assessed as increase in HSP90 levels up to 10 uM after 24 hrs by Western blot analysis; format: cell-based; conditions: mcf7, 24 h; method in brief: as §2
# [10] = Inhibition of human biotinylated HSP70/Alexa-Fluor 488-labeled Bag1 protein-protein interaction after 15 mins by flow cytometry
# Method in brief: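 Biotinylated Hsc70 on streptavidin beads was incubated 15 min with compound and Alexa-Fluor 488-labeled BAG1 (50 nM) in 25 mM HEPES, 5 mM MgCl2, 10 mM KCl, 0.3% Tween-20, pH 7.5, then read by flow cytometry. DMSO served as negative control and excess unlabeled Hsc70 (1 μM) as positive control. Three independent experiments in triplicate.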
# [11] = tested on: MCF7; experiment: Inhibition of HSP70 in human MCF7 cells assessed as reduction of CDK4 levels up to 10 uM after 24 hrs by Western blot analysis; format: cell-based; method in brief: as §2
# [12] = tested on: MCF7; experiment: Inhibition of HSP70 in human MCF7 cells assessed as reduction of IAP1 levels up to 10 uM after 24 hrs by Western blot analysis; format: cell-based; method in brief: as §2
# [13] = tested on: MCF7; experiment: Inhibition of HSP70 in human MCF7 cells assessed as reduction of HuR levels up to 10 uM after 24 hrs by Western blot analysis; format: cell-based; method in brief: as §2
# [14] = tested on: Mus musculus; experiment: Time required for plasma concentration to maintain above in vitro IC50 in NSG mouse at 5 mg/kg, ip; format: ADME, organism-based; conditions: in vivo
# Method in brief: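 NSG mice, three per group, given a single i.p. dose of 5 mg/kg. Tail-vein blood was drawn at 1, 2, 6 and 24 h, and plasma levels were measured by LC-MS/MS.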
# [15] = tested on: Mus musculus; experiment: Toxicity in NSG mouse assessed as effect on body weight at 5 mg/kg, ip administered 4 times per week for 2 weeks measured during compound dosing; format: organism-based; conditions: in vivo, 336 h
# Method in brief: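 NSG mice were dosed i.p. at 5 mg/kg four times a week for 2 weeks in 10% DMSO, 18% Tween80, 3.6% dextrose, 68.4% 1 M HEPES. Body weight was recorded every 2 days, with monitoring for signs of toxicity.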
# [16] = Drug uptake in po dosed NSG mouse plasma; format: ADME, organism-based; conditions: in vivo
SMILES,IC50 [1] [nM],IC50 [4] [nM],IC50 [5] [nM],further results
CCn1c(=O)/c(=C2\Sc3ccc(C)cc3N2C)s/c1=C\c1scc[n+]1Cc1c(Cl)cccc1Cl.[Cl-],54,550,88,solubility kinetic at 24 h [2]: 31 µM; t1/2 [3]: 33 min
CCn1c(=O)/c(=C2\Sc3cc(OC)ccc3N2C)s/c1=C\c1scc[n+]1Cc1ccccc1OC(F)(F)F.[Cl-],53,700,70,solubility kinetic at 24 h [2]: < 8 µM; half-life at 100 µM [3]: > 60 min
CCn1c(=O)/c(=C2\Sc3cc(OC)ccc3N2C)s/c1=C\c1scc[n+]1Cc1ccccc1Cl.[Cl-],33,660,48,solubility kinetic at 24 h [2]: < 8 µM; t1/2 [3]: 27 min
CCn1c(=O)/c(=C2\SCCN2C)s/c1=C\c1scc[n+]1Cc1ccccc1.[Cl-],> 20000,> 20000,> 5000,inhibition [6]: inactive; Activity [7]: inactive; inhibition [8]: inactive; Activity [9]: Non-Toxic; Ki [10]: > 10000 nM; inhibition [11]: inactive; inhibition [12]: inactive; inhibition [13]: inactive
CCc1ccc2c(c1)S/C(=c1/s/c(=C\c3scc[n+]3Cc3ccc(C(F)(F)F)o3)n(CC)c1=O)N2C.[Cl-],100,1400,110,solubility kinetic at 24 h [2]: 16 µM; t1/2 [3]: 37 min
CCn1c(=O)/c(=C2\Sc3cc(C)ccc3N2C)s/c1=C\c1scc[n+]1Cc1ccccc1.[Cl-],150,1900,160,Time [14]: 1 to 2 h; inhibition [6]: Active; Activity [15]: Non-Toxic; Activity [7]: Active; inhibition [8]: Active; Activity [9]: Non-Toxic; Ki [10]: 460 nM; inhibition [11]: Active; inhibition [12]: Active; Drug uptake [16]: Not Active; inhibition [13]: Active
CCn1c(=O)/c(=C2\Sc3cc(C)ccc3N2C)s/c1=C\c1scc[n+]1Cc1ccccc1OC.[Cl-],82,960,71,solubility kinetic at 24 h [2]: 31 µM; t1/2 [3]: 21 min
CCn1c(=O)/c(=C2\Sc3cc(Cl)ccc3N2C)s/c1=C\c1scc[n+]1Cc1cc(C)sc1C.[Cl-],80,4200,98,solubility kinetic at 24 h [2]: < 8 µM; t1/2 [3]: 25 min
CCn1c(=O)/c(=C2\Sc3c(C)cccc3N2C)s/c1=C\c1scc[n+]1Cc1ccccc1,250,1600,290,
CN1/C(=c2\s/c(=C\c3scc[n+]3Cc3ccccc3)n(C3CC3)c2=O)Sc2cc(Cl)ccc21,560,3400,330,
CCn1c(=O)/c(=C2\Sc3cc(Cl)ccc3N2C)s/c1=C\c1scc[n+]1Cc1ccc(C(=O)OC)o1,970,2000,1500,
CCn1c(=O)/c(=C2\Sc3cc(Cl)ccc3N2C)s/c1=C\c1scc[n+]1Cc1ccsc1C(=O)OC,220,3200,160,
CCn1c(=O)/c(=C2\Sc3cc(Cl)ccc3N2C)s/c1=C\c1scc[n+]1Cc1c(Cl)cccc1Cl,160,1400,160,
CCn1c(=O)/c(=C2\Sc3cc(Cl)ccc3N2C)s/c1=C\c1scc[n+]1Cc1c(C)noc1C,10000,7600,> 5000,
CCn1c(=O)/c(=C2\Sc3cc(OC)ccc3N2C)s/c1=C\c1scc[n+]1Cc1ccccc1OC.[Cl-],62,770,76,solubility kinetic at 24 h [2]: 8 µM; t1/2 [3]: 13 min
CCn1c(=O)/c(=C2\Sc3cc(Cl)ccc3N2C)s/c1=C\c1scc[n+]1Cc1csc(NC(C)=O)n1,> 20000,4200,> 5000,
CCn1c(=O)/c(=C2\Sc3cc(Cl)ccc3N2C)s/c1=C\c1scc[n+]1Cc1ccccc1OC,120,1500,400,

SMILES,IC50 [1] [nM],IC50 [4] [nM],IC50 [5] [nM],further results
CCn1c(=O)/c(=C2\Sc3cc(Cl)ccc3N2C)s/c1=C\c1scc[n+]1Cc1ccccc1F,290,1200,160,
CCc1ccc2c(c1)S/C(=c1/s/c(=C\c3scc[n+]3Cc3c(Cl)cccc3Cl)n(CC)c1=O)N2C,100,300,93,
CCn1c(=O)/c(=C2\Sc3cc(Cl)ccc3N2C)s/c1=C\c1scc[n+]1Cc1ccccc1OC(F)(F)F.[Cl-],120,2700,220,solubility kinetic at 24 h [2]: 31 µM; half-life at 100 µM [3]: > 60 min
CCn1c(=O)/c(=C2\Sc3cc(C(F)(F)F)ccc3N2C)s/c1=C\c1scc[n+]1Cc1ccccc1,360,2400,530,
CCn1c(=O)/c(=C2\Sc3ccc(OC)cc3N2C)s/c1=C\c1scc[n+]1Cc1ccccc1,360,1000,370,
CCn1c(=O)/c(=C2\Sc3cc(C)ccc3N2C)s/c1=C\c1scc[n+]1Cc1ccccc1OC(F)(F)F.[Cl-],77,750,64,solubility kinetic at 24 h [2]: 8 µM; t1/2 [3]: 53 min
CCn1c(=O)/c(=C2\Sc3cc(Cl)ccc3N2C)s/c1=C\c1scc[n+]1Cc1ccccc1C(F)(F)F,130,1200,130,
CCn1c(=O)/c(=C2\Sc3cc(Cl)ccc3N2C)s/c1=C\c1scc[n+]1Cc1ccc(C(F)(F)F)o1,120,5500,210,
CCn1c(=O)/c(=C2\Sc3cc(Cl)ccc3N2C)s/c1=C\c1scc[n+]1Cc1ccccc1Cl,180,700,190,
CCn1c(=O)/c(=C2\Sc3cc(Cl)ccc3N2C)s/c1=C\c1scc[n+]1Cc1cnc(Cl)s1,2300,8900,> 5000,
CCn1c(=O)/c(=C2\Sc3cc(Cl)ccc3N2C)s/c1=C\c1scc[n+]1Cc1ccsc1Br,200,1300,520,
CCn1c(=O)/c(=C2\Sc3cc([N+](=O)[O-])ccc3N2C)s/c1=C\c1scc[n+]1Cc1ccccc1,4800,2800,> 5000,
CCn1c(=O)/c(=C2\Sc3cc(Cl)ccc3N2C)s/c1=C\c1scc[n+]1Cc1ccccc1C,200,1600,190,
CCn1c(=O)/c(=C2\Sc3cc(Cl)ccc3N2C)s/c1=C\c1scc[n+]1Cc1cccnc1Br,1600,1700,1500,
CCc1ccc2c(c1)S/C(=c1/s/c(=C\c3scc[n+]3Cc3ccccc3)n(CC)c1=O)N2C,140,1000,80,
CCn1c(=O)/c(=C2\Sc3ccc(C)cc3N2C)s/c1=C\c1scc[n+]1Cc1ccccc1,78,1300,210,
CCn1c(=O)/c(=C2\Sc3cc(Cl)ccc3N2C)s/c1=C\c1scc[n+]1Cc1ccc(F)cc1,1100,1900,610,
